# Test results taken from ChEMBL document CHEMBL1140698, “Design, synthesis, and anti-inflammatory properties of orally active 4-(phenylamino)-pyrrolo[2,1-f][1,2,4]triazine p38alpha mitogen-activated protein kinase inhibitors” (J Med Chem, 2008).
# Legend:
# [1] = Bioavailability in mouse at 10 mg/kg, po; assay type: ADME, organism-based; details: in vivo
# Method in brief: (§1)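 Mice dosed at 5 mg/kg i.v. or 10 mg/kg p.o., 3 mice per group. Values given as average ± SEM.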
# [2] = Volume of distribution at steady state in mouse 5 mg/kg, iv or 10 mg/kg, po; assay type: ADME, organism-based; details: in vivo, read-out: Vdss; method in brief: as §1
# [3] = AUC (0 to 8 hrs) in mouse 5 mg/kg, iv or 10 mg/kg, po; assay type: ADME, organism-based; details: plasma; method in brief: as §1
# [4] = Clearance in mouse at 5 mg/kg, iv or 10 mg/kg, po; assay type: ADME, organism-based; details: in vivo; method in brief: as §1
# [5] = Metabolic stability in human liver microsome after 10 mins; assay type: ADME; details: liver microsomes, read-out: Stability
# Method in brief: (§2)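 Rat or pooled human (10 donors) liver microsomes at about 1 mg/mL protein, 1 mM NADPH, 56 mM potassium phosphate pH 7.4, compound 3 µM final, 37 °C. Quenched with acetonitrile and parent drug quantified by LC/MS/MS. Percent parent remaining at 10 min, n = 1.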
# [6] = tested on: Caco-2; assay: Intrinsic permeability across human Caco-2 cells; assay type: ADME, cell-based
# [7] = Half life in mouse at 5 mg/kg, iv or 10 mg/kg, po; assay type: ADME, organism-based; details: in vivo; method in brief: as §1
# [8] = AUC (0 to 4 hrs) in rat at 10 mg/kg, po; assay type: ADME, organism-based; design: time < 4 hr, dose 10 mg/kg, route oral; details: plasma
# Method in brief: (§3)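 Rats given a single oral 10 mg/kg dose in 9/0.5/0.5 water/EtOH/Tween 80. Plasma drug level measured at 0.5 h and AUC0-4h calculated, each as the average of 2 rats.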
# [9] = Drug level in rat plasma at 10 mg/kg, po after 0.5 hrs; assay type: ADME, organism-based; design: dose 10 mg/kg, route oral; method in brief: as §3
# [10] = Metabolic stability in rat liver microsome after 10 mins; assay type: ADME; details: liver microsomes, read-out: Stability; method in brief: as §2
# [11] = Mean residence time in mouse at 5 mg/kg, iv or 10 mg/kg, po; assay type: ADME, organism-based; details: in vivo; method in brief: as §1
# [12] = Cmax in mouse at 5 mg/kg, iv or 10 mg/kg, po; assay type: ADME, organism-based; details: in vivo; method in brief: as §1
# [13] = Tmax in mouse at 5 mg/kg, iv or 10 mg/kg, po; assay type: ADME, organism-based; details: in vivo; method in brief: as §1
SMILES,bioavailability [1] [%],Vd [2] [L/kg],AUC(0-t) [3] [µM·h],clearance [4] [mL/min/kg],remaining at 10 min [5] [%],Papp [6] [nm/s],half-life [7] [min],AUC(0-t) at 4 h [8] [µM·h],concentration at 0.5 h [9] [µM],remaining at 10 min [10] [%],MRT [11] [h],Cmax [12] [µM],Tmax [13] [min]
CCNC(=O)c1cn2ncnc(Nc3cc(C(=O)NOC)ccc3C)c2c1C,79,7.6,3.6,93,69,20,132,0.7,0.8,100,1.4,3.1,15
CONC(=O)c1ccc(C)c(Nc2ncnn3cc(C(=O)NCc4ccccn4)c(C)c23)c1,–,–,–,–,–,–,–,2.8,3.4,–,–,–,–
CCCNC(=O)c1cn2ncnc(Nc3cc(NC(=O)OCC)ccc3C)c2c1C,–,–,–,–,–,–,–,0.7,0.4,–,–,–,–
CCCNC(=O)c1cn2ncnc(Nc3cc(C(=O)NOC)ccc3C)c2c1C,97,1.6,13,28,83,58,150,2.1,6.6,82,1,18,15
CC[C@H](C)NC(=O)c1cn2ncnc(Nc3cc(C(=O)NOC)ccc3C)c2c1C,–,–,–,–,62,–,–,9.2,4.3,96,–,–,–
CONC(=O)c1ccc(C)c(Nc2ncnn3cc(C(=O)NC(C)C)c(C)c23)c1,–,–,–,–,–,–,–,3.7,3.8,–,–,–,–
CONC(=O)c1ccc(C)c(Nc2ncnn3cc(C(=O)N[C@@H](C)c4ccccc4)c(C)c23)c1,34,1.5,3.8,31,72,131,72,2.1,2.1,90,0.8,3.7,30
